Measurements taken from ChEMBL document CHEMBL1781898, “Orally active achiral N-hydroxyformamide inhibitors of ADAM-TS4 (aggrecanase-1) and ADAM-TS5 (aggrecanase-2) for the treatment of osteoarthritis” (Bioorg Med Chem Lett, 2011).
≈ marks a conversion by molar mass, not a printed value. Calls of active or inactive are those of the source. The rule behind the calls is not given here.

Key:
[1] = Free drug level in rat; format: ADME, organism-based; details: in vivo
[2] = Thermodynamic solubility of the compound in phosphate buffer at pH 7.4 after 24 hrs; format: physicochemical; details: read-out: Therm_solubility
[3] = target: T1, Cytochrome P450 1A2 (Homo sapiens, UniProt P05177); experiment: Inhibition of CYP1A2; format: ADME
T1 sequence (P05177 whole entry): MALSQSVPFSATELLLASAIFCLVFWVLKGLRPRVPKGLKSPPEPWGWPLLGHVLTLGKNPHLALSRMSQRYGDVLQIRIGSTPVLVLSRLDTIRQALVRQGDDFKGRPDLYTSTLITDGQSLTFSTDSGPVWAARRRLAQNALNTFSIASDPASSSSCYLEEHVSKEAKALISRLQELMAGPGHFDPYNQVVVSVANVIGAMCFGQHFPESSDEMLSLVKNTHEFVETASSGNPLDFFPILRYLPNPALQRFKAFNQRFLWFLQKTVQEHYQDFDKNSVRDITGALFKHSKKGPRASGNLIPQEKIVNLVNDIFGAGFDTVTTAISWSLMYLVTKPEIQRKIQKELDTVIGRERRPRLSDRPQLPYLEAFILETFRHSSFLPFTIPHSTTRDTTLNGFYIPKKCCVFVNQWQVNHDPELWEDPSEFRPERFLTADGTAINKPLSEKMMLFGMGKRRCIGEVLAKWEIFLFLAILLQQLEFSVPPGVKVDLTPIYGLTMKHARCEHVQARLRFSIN
Summary of the method: (§1)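 Inhibition of cytochrome P450 isoforms 1A2, 2C9, 2C19, 2D6 and 3A4, reported as pIC50.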

[4] = Apparent permeability across basolateral to apical side in human Caco2 cells at 10 uM; format: ADME, cell-based; details: Caco-2
[5] = Apparent permeability across apical to basolateral side in human Caco2 cells at 10 uM; format: ADME, cell-based; details: Caco-2
[6] = Half life in mouse; format: ADME, organism-based; details: in vivo
[7] = Free drug level in human; format: ADME, organism-based; details: in vivo
[8] = Clearance in dog at 1 mg/kg, iv and 1 mg/kg, po; format: ADME, organism-based, Canis lupus familiaris; details: in vivo
[9] = target: Cytochrome P450 2C19 (Homo sapiens, UniProt P33261); experiment: Inhibition of CYP2C19; format: ADME; summary of the method: as §1
[10] = Lipophilicity, log D of the compound; format: physicochemical; details: octanol/water
[11] = target: Cytochrome P450 2D6 (Homo sapiens, UniProt P10635); experiment: Inhibition of CYP2D6; format: ADME; summary of the method: as §1
[12] = target: Cytochrome P450 2C9 (Homo sapiens, UniProt P11712); experiment: Inhibition of CYP2C9; format: ADME; summary of the method: as §1
[13] = Intrinsic clearance in human hepatocytes measured per million cells; format: ADME, cell-based, Liver, Hepatocyte
Summary of the method: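 Human hepatocyte metabolism; intrinsic clearance expressed as μL/min/10⁶ cells, reported as mean of six separate experiments.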

[14] = organism: Homo sapiens; experiment: Inhibition of aggrecanase activity in IL-1, OSM and plasminogen-stimulated human articular cartilage explant assessed as reduction in CTXII peptide release at 10 uM after 14 days
[15] = Volume of distribution at steady state in mouse; format: ADME, organism-based; details: in vivo, read-out: Vdss
[16] = tested on: Cavia porcellus; experiment: Inhibition of ADAMTS4 in sc dosed Dunkin hartley guinea pig spontaneous osteoarthritis model assessed as reduction in NITEGE release in medial cartilage at concentration equivalent to 4 to 7 fold human ADAMTS4 FRET IC50 administered for 7 days; format: functional, organism-based
Summary of the method: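 Compound given for 7 days via subcutaneous mini-pump; articular cartilage then dissected from medial tibial plateau of hind knee joints and NITEGE neo-epitope levels measured in cartilage extracts versus vehicle-treated animals; significance P < 0.05.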

[17] = Free drug level in dog; format: ADME, organism-based, Canis lupus familiaris; details: in vivo
[18] = target: Voltage-gated inwardly rectifying potassium channel KCNH2 (Homo sapiens, UniProt Q12809)
[19] = Clearance in mouse; format: ADME, organism-based; details: in vivo
[20] = Oral bioavailability in dog; format: ADME, organism-based, Canis lupus familiaris; details: in vivo
[21] = Half life in rat at 2 mg/kg, iv and 3 to 10 mg/kg, po; format: ADME, organism-based; details: in vivo
[22] = organism: Homo sapiens; experiment: Inhibition of aggrecanase activity in IL-1, OSM and plasminogen-stimulated human articular cartilage explant assessed as reduction in CTXII peptide release at 10 uM after 21 days
Summary of the method: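 Human cartilage stimulated with interleukin-1, oncostatin-M and plasminogen for 21 days, without or with 10 µM compound.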

[23] = target: T2, A disintegrin and metalloproteinase with thrombospondin motifs 5 (Homo sapiens, UniProt Q9UNA0); experiment: Inhibition of ADAMTS-5 assessed as substrate cleavage after 16 hrs by fluorescence assay
T2 sequence (Q9UNA0 whole entry): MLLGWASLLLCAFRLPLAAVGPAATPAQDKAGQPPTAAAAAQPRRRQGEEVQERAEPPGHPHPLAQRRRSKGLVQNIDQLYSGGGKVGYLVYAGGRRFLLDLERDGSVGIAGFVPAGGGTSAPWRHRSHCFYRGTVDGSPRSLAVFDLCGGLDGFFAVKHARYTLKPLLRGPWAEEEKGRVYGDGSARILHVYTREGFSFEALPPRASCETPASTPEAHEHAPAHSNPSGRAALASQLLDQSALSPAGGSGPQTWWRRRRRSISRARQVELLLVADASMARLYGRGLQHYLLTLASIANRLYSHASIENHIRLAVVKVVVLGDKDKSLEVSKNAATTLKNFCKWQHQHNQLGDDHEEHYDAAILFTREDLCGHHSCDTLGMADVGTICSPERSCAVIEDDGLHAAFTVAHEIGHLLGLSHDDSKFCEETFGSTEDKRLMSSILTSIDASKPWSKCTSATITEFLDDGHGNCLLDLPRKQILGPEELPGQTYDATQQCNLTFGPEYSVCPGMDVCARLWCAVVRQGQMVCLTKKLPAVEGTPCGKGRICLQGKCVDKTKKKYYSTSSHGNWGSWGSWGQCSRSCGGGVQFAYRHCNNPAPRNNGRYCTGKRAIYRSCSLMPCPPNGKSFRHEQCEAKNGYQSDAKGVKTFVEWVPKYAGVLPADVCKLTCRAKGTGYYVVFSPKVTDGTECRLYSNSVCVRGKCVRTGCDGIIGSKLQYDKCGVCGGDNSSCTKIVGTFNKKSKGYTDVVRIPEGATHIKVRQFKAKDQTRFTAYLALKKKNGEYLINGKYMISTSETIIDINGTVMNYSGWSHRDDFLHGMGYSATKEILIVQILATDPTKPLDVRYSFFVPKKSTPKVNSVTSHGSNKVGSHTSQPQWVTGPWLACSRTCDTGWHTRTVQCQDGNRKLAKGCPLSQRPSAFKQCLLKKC
Summary of the method: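 Enzyme inhibition IC50s derived from at least six measurements, standard errors normally <5% within an assay; a standard compound run to keep assay-to-assay variability within twofold.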

[24] = Volume of distribution at steady state in dog at 1 mg/kg, iv and 1 mg/kg, po; format: ADME, organism-based, Canis lupus familiaris; details: in vivo, read-out: Vdss
[25] = Intrinsic clearance in human liver microsomes; format: ADME, Microsome
Summary of the method: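 Human liver microsome metabolism; intrinsic clearance expressed as μL/min/mg, reported as mean of eight separate experiments.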

[26] = Volume of distribution at steady state in rat at 2 mg/kg, iv and 3 to 10 mg/kg, po; format: ADME, organism-based; details: in vivo, read-out: Vdss
[27] = target: Cytochrome P450 3A4 (Homo sapiens, UniProt P08684); experiment: Inhibition of CYP3A4; format: ADME; summary of the method: as §1
[28] = Oral bioavailability in rat; format: ADME, organism-based; details: in vivo

Sequence of Cytochrome P450 2C19 (P33261 whole entry): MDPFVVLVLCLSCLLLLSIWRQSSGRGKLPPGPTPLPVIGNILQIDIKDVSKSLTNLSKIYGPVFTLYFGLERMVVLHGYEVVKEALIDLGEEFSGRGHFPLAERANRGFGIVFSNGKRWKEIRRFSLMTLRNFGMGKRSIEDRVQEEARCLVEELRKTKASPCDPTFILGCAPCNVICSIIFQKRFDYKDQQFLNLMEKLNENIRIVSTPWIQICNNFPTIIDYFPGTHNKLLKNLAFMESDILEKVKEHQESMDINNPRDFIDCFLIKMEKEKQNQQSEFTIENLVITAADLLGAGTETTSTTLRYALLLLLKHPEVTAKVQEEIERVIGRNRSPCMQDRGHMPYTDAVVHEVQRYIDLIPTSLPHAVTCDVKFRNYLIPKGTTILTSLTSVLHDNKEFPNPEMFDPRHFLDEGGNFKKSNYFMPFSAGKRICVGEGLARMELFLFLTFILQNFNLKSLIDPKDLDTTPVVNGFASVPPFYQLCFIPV
Sequence of Voltage-gated inwardly rectifying potassium channel KCNH2 (Q12809 whole entry): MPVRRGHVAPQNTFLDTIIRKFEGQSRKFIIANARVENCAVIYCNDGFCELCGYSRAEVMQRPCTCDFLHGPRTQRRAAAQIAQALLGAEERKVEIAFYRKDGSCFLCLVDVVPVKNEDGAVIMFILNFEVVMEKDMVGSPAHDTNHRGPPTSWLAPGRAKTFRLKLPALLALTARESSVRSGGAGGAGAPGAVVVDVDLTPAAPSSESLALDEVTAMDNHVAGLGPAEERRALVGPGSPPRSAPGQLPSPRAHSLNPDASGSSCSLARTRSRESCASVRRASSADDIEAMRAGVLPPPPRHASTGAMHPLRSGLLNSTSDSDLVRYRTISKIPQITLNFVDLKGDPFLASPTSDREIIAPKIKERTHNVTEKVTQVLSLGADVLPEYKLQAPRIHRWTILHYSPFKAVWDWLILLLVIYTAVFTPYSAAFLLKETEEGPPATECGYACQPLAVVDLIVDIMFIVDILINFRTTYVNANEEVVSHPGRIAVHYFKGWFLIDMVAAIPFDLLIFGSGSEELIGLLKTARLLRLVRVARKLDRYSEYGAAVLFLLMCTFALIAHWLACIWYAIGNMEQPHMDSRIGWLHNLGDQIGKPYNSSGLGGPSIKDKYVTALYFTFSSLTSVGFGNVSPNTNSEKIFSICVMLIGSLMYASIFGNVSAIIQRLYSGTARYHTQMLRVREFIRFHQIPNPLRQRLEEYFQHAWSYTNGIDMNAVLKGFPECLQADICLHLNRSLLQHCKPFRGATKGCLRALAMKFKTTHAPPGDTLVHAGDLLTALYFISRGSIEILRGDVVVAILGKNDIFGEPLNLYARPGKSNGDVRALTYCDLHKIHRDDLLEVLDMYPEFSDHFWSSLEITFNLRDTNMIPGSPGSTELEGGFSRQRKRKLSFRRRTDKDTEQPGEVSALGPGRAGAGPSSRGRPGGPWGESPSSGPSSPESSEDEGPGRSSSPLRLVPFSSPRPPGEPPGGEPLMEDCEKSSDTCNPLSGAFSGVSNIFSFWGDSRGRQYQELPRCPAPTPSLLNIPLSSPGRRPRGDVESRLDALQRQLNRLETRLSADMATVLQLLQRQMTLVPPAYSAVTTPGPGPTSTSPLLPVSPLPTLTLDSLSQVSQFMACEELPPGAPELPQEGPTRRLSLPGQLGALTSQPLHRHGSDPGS
Sequence of Cytochrome P450 3A4 (P08684 whole entry): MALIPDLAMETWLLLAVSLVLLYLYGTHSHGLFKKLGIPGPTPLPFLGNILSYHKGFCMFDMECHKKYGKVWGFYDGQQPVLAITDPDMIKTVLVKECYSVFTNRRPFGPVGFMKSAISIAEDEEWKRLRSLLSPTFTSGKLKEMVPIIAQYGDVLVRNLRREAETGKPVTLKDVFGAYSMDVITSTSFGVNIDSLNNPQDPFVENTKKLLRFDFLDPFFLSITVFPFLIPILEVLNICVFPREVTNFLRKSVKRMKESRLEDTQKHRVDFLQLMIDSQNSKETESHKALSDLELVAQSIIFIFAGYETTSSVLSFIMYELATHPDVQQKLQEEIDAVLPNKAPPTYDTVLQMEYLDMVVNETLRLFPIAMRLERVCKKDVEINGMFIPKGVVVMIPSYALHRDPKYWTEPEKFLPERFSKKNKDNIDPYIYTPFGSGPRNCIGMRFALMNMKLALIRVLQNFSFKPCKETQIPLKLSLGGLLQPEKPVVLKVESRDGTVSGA
Sequence of Cytochrome P450 2D6 (P10635 whole entry): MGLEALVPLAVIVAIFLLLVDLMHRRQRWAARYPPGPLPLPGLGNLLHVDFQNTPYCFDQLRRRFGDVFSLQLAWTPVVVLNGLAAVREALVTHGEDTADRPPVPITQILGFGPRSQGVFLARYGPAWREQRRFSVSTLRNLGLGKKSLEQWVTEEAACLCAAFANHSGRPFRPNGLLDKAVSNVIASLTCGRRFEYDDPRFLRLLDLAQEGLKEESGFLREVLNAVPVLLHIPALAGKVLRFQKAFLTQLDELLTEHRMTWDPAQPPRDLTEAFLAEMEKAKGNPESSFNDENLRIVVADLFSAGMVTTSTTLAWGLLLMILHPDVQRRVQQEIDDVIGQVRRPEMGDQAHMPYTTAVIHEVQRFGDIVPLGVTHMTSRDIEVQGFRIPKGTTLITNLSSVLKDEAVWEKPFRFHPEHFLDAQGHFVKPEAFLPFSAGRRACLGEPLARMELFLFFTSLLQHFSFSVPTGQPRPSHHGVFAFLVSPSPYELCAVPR
Sequence of Cytochrome P450 2C9 (P11712 whole entry): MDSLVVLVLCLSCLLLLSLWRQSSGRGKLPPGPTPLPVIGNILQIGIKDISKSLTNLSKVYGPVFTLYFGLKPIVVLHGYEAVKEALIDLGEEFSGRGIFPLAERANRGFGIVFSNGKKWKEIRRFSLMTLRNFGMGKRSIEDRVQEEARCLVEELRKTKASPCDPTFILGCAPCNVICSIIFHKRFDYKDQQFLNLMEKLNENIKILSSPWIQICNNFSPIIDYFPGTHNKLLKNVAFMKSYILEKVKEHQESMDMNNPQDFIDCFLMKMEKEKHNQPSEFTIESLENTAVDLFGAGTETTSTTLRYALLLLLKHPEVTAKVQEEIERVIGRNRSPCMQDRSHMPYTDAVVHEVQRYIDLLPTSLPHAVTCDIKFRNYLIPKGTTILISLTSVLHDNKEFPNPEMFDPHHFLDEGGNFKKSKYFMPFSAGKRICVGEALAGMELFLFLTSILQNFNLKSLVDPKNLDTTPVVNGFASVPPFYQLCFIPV

fraction unbound [1]: 0.22 | solubility thermodynamic at 24 h [2]: 150 µM (≈ 76.7 µg/mL) | inhibition (INH) [3]: Not Active | Papp B→A at 10 µM [4]: 10.9 ×10⁻⁶ cm/s | Papp A→B at 10 µM [5]: 5.3 ×10⁻⁶ cm/s | half-life [6]: 324 min | fraction unbound [7]: 0.11 | clearance [8]: 20.7 mL/min/kg | inhibition (INH) [9]: Not Active | logD [10]: 1.6 | inhibition (INH) [11]: Not Active | inhibition (INH) [12]: Not Active | hepatocyte CLint [13]: < 2 µL/min/1e6 cells | inhibition [14]: Active | Vd [15]: 7.2 L/kg | fraction unbound [17]: 0.25 | clearance [19]: 16.8 mL/min/kg | bioavailability [20]: 20% | half-life [21]: 660 min | inhibition [22]: Active | IC50 [23]: 23 nM | Vd [24]: 9.2 L/kg | microsomal CLint [25]: 29.4 µL/min/mg | Vd [26]: 7.4 L/kg | inhibition (INH) [27]: Not Active | bioavailability [28]: 1%
Structure (SMILES): Cc1noc(C)c1CCC1CCN(S(=O)(=O)C[C@](C)(C[C@H](C)c2ncc(F)cn2)N(O)C=O)CC1
inhibition [16]: Active | IC50 [18]: 65 µM
